Experimental data published in ChEMBL document CHEMBL3352014, “Effect of acyclic monoterpene alcohols and their derivatives on TRP channels” (Bioorg Med Chem Lett, 2014).

Tests used:
[1] = molecular target: T1, Transient receptor potential cation channel subfamily V member 1 (Homo sapiens, UniProt Q8NER1); assay: Antagonist activity against human TRPV1 expressed in HEK293 cells assessed as inhibition of capsaicin-induced increase in intracellular Ca2+ concentration by Fluo-4-AM dye based spectrofluorimetry; type: cell-based
[2] = molecular target: T2, Transient receptor potential cation channel subfamily A member 1 (Rattus norvegicus, UniProt Q6RI86); assay: Antagonist activity against rat TRPA1 expressed in HEK293 cells assessed as inhibition of AITC-induced increase in intracellular Ca2+ concentration by Fluo-4-AM dye based spectrofluorimetry; type: cell-based
[3] = molecular target: T2, Transient receptor potential cation channel subfamily A member 1; assay: Agonist activity at rat TRPA1 expressed in HEK293 cells assessed as increase in intracellular Ca2+ concentration by Fluo-4-AM dye based spectrofluorimetry; type: cell-based
[4] = molecular target: Transient receptor potential cation channel subfamily M member 8 (Rattus norvegicus, UniProt Q8R455); assay: Antagonist activity against rat TRPM8 expressed in HEK293 cells assessed as inhibition of icilin-induced increase in intracellular Ca2+ concentration by Fluo-4-AM dye based spectrofluorimetry; type: cell-based
[5] = molecular target: Transient receptor potential cation channel subfamily M member 8 (Rattus norvegicus) (UniProt Q8R455); assay: Agonist activity at rat TRPM8 expressed in HEK293 cells assessed as increase in intracellular Ca2+ concentration by Fluo-4-AM dye based spectrofluorimetry relative to ionomycin; type: cell-based
How it was run: (§1)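 Same stably transfected HEK293 Fluo-4 calcium assay: human TRPV1, rat TRPM8. Tyrode's buffer pH 7.4, 25 °C, ex 488/em 516 nm. Efficacy is the compound-evoked [Ca2+]i rise normalized to the maximal Ca2+ influx from 4 µM ionomycin. Means of at least 3 determinations.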

[6] = molecular target: T1, Transient receptor potential cation channel subfamily V member 1; assay: Agonist activity at human TRPV1 expressed in HEK293 cells assessed as increase in intracellular Ca2+ concentration by Fluo-4-AM dye based spectrofluorimetry relative to ionomycin; type: cell-based; how it was run: as §1
[7] = molecular target: T1, Transient receptor potential cation channel subfamily V member 1; assay: Agonist activity at human TRPV1 expressed in HEK293 cells assessed as increase in intracellular Ca2+ concentration by Fluo-4-AM dye based spectrofluorimetry; type: cell-based
How it was run: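 HEK293 stably expressing human TRPV1 or rat TRPM8, grown in EMEM with non-essential amino acids, 10% FBS, 2 mM glutamine, 37 °C, 5% CO2. Fluo-4-AM loaded 1 h at room temperature; cells in Tyrode's buffer pH 7.4, about 100,000 per stirred cuvette. Fluorescence (ex 488/em 516 nm) read at 25 °C before and after various compound concentrations. EC50 from sigmoidal variable-slope fit; at least 3 determinations.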

[8] = molecular target: Transient receptor potential cation channel subfamily A member 1 (Homo sapiens) (UniProt O75762); assay: Antagonist activity against TRPA1 (unknown origin) assessed as reduction in H2O2-induced receptor activation at 400 uM
[9] = molecular target: T3, Transient receptor potential cation channel subfamily M member 8 (Homo sapiens, UniProt Q7Z2W7); assay: Agonist activity at TRPM8 (unknown origin) relative to untreated control
Target sequence in this assay (Q7Z2W7 whole entry, looked up): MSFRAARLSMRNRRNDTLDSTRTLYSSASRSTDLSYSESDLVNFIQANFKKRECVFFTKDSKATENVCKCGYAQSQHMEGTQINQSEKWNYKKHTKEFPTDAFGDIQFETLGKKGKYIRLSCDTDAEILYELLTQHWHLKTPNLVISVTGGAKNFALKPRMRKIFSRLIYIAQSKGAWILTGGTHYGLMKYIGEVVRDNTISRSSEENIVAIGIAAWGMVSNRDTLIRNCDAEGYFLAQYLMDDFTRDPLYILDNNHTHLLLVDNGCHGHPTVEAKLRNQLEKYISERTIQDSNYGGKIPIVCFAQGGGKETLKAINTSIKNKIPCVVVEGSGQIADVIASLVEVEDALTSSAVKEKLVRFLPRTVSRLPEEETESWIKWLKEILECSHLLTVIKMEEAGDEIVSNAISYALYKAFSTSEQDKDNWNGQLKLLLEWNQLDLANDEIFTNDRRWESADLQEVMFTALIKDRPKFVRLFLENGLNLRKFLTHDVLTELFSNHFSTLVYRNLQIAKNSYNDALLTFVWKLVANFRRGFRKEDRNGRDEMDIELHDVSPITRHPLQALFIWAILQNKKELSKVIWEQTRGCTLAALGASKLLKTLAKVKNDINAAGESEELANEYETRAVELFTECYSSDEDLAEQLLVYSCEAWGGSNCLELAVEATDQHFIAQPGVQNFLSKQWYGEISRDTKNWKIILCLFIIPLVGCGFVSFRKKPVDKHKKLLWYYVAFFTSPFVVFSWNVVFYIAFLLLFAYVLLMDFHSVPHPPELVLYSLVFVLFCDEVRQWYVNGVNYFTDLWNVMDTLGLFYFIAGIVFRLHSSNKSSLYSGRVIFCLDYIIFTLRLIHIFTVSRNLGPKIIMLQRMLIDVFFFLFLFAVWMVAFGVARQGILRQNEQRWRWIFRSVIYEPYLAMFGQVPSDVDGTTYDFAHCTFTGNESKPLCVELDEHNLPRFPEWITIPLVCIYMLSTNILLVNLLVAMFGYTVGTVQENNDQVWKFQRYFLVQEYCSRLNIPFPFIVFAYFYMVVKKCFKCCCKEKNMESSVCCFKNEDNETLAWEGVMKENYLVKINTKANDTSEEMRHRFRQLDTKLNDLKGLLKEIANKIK

[10] = molecular target: T3, Transient receptor potential cation channel subfamily M member 8; assay: Agonist activity at TRPM8 (unknown origin)
Target sequence in this assay (Q7Z2W7 whole entry): as the sequence (Q7Z2W7 whole entry, looked up) above

Transient receptor potential cation channel subfamily M member 8 (Rattus norvegicus), sequence (Q8R455 whole entry, looked up): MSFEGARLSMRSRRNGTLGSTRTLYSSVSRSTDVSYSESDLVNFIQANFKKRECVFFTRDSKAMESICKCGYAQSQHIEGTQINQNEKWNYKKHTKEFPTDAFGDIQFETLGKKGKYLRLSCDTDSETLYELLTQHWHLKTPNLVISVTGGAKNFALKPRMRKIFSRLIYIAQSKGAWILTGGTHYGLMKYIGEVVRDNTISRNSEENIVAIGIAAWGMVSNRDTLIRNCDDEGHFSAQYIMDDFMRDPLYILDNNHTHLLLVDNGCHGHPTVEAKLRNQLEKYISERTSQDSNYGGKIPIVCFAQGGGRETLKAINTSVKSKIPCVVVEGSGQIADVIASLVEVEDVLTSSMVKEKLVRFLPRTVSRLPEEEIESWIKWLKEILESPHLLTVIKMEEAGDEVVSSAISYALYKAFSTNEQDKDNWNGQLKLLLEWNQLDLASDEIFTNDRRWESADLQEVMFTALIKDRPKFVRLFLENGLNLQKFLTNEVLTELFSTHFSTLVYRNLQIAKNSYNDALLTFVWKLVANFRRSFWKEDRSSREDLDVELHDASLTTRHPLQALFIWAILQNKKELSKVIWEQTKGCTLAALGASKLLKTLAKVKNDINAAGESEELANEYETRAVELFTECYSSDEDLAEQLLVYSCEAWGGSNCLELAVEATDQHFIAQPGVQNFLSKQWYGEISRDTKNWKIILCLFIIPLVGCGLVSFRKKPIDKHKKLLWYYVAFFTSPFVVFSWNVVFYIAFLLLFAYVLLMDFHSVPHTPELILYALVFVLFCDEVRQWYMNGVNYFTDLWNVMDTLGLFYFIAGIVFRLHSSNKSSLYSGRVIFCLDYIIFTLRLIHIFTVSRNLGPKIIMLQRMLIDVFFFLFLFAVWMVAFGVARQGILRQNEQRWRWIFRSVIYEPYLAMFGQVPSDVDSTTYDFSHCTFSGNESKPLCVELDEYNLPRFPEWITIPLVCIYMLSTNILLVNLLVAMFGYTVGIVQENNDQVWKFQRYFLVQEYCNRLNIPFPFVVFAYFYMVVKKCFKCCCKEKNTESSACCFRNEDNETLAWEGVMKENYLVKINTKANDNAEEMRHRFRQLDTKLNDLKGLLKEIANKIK
Transient receptor potential cation channel subfamily M member 8 (Rattus norvegicus, UniProt Q8R455), sequence (Q8R455 whole entry): as the sequence (Q8R455 whole entry, looked up) above
T2 sequence (Q6RI86 whole entry): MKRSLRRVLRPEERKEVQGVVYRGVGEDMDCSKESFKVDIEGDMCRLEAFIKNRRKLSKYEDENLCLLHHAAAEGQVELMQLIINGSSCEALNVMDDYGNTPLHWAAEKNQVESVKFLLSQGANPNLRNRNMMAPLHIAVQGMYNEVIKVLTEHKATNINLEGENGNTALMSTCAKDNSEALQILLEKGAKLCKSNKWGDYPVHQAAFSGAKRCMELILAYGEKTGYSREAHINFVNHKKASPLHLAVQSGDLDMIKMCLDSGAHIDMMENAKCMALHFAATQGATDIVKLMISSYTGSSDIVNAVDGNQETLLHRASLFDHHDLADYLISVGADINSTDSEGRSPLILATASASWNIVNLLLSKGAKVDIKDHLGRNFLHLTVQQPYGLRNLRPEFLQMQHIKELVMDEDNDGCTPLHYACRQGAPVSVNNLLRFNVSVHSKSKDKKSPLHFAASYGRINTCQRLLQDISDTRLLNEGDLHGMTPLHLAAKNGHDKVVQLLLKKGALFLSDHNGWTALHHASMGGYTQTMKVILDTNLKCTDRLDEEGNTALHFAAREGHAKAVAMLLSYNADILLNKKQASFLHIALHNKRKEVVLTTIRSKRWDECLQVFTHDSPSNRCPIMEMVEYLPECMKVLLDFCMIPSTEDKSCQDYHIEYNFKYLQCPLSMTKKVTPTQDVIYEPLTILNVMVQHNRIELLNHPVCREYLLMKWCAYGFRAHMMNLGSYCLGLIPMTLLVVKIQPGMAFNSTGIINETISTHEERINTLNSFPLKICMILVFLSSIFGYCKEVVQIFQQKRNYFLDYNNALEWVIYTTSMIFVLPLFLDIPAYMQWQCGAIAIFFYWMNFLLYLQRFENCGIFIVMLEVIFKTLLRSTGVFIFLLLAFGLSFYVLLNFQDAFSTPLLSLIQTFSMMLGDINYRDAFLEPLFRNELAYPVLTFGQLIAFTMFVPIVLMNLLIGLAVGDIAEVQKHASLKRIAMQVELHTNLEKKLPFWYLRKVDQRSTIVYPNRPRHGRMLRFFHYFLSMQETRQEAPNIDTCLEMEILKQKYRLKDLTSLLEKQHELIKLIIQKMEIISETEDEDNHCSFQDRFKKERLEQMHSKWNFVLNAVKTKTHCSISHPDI
T1 sequence (Q8NER1 whole entry): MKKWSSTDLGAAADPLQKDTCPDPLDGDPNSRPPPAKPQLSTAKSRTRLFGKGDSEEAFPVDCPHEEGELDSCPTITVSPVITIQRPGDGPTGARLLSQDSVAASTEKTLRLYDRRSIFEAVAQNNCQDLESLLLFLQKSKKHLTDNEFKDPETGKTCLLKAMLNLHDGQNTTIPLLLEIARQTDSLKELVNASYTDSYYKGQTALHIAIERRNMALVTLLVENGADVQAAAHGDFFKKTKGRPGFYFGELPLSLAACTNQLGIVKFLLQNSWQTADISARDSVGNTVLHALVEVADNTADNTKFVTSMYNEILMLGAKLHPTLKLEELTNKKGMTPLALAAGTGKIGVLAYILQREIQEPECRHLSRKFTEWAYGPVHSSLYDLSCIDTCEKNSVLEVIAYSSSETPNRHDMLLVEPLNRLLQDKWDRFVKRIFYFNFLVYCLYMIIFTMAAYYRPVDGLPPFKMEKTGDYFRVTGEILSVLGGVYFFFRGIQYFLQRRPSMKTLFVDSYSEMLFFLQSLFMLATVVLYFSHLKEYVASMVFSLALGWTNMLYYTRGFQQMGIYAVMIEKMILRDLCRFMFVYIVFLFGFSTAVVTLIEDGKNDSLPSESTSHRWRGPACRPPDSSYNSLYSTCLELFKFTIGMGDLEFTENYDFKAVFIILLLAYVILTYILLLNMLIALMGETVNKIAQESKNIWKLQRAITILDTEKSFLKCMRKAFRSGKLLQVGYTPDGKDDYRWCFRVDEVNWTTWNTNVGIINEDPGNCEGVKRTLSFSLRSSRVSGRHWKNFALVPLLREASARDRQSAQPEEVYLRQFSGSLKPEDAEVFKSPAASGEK

SMILES: CC(C)=CCC/C(C)=C\COC(=O)Cc1ccc(Cl)cc1
- IC50 [1]: > 100 µM
- IC50 [2]: 0.013 µM
- EC50 [3]: 0.016 µM
- IC50 [4]: 0.75 µM
- Efficacy [5]: < 10%
- Efficacy [6]: < 10%

SMILES: CC(C)=CCC/C(C)=C/CNC(=O)Oc1ccc(C(C)(C)C)cc1
- IC50 [1]: 92.3 µM
- IC50 [2]: 0.038 µM
- EC50 [7]: 10.7 µM
- EC50 [3]: 0.045 µM
- IC50 [4]: 86.5 µM
- Efficacy [5]: < 10%
- Efficacy [6]: 22.4%

SMILES: CC(C)=CCC/C(C)=C/CNC(=O)Nc1ccc(C(C)(C)C)cc1
- IC50 [1]: 76.8 µM
- IC50 [2]: 0.57 µM
- EC50 [7]: 8.7 µM
- EC50 [3]: 0.092 µM
- IC50 [4]: > 100 µM
- Efficacy [5]: < 10%
- Efficacy [6]: 21.9%

SMILES: CC(C)=CCC/C(C)=C\CNC(=O)Nc1cccc(Cl)c1
- IC50 [1]: 0.38 µM
- IC50 [2]: 0.41 µM
- EC50 [7]: 1.7 µM
- EC50 [3]: 0.43 µM
- IC50 [4]: 0.71 µM
- Efficacy [5]: < 10%
- Efficacy [6]: 20.1%

SMILES: CC(C)=CCC/C(C)=C/CNC(=O)CCc1ccccc1
- IC50 [1]: > 100 µM
- IC50 [2]: 7.4 µM
- EC50 [7]: 16.2 µM
- EC50 [3]: 7.5 µM
- IC50 [4]: 5.5 µM
- Efficacy [5]: < 10%
- Efficacy [6]: 10.5%

SMILES: CC(C)=CCCC(C)CCOC(=O)Cc1ccc(Cl)cc1 (stereo not given)
- IC50 [1]: > 100 µM
- IC50 [4]: 0.83 µM
- Efficacy [5]: < 10%
- Efficacy [6]: < 10%

SMILES: COc1ccc(CC(=O)OC/C=C(\C)CCC=C(C)C)cc1
- IC50 [1]: > 100 µM
- IC50 [2]: 0.38 µM
- EC50 [7]: 8 µM
- EC50 [3]: 0.51 µM
- IC50 [4]: > 100 µM
- Efficacy [5]: < 10%
- Efficacy [6]: 13.2%

SMILES: CC(C)=CCC/C(C)=C/COC(=O)Cc1ccc(Cl)cc1
- IC50 [1]: > 100 µM
- IC50 [2]: 0.13 µM
- EC50 [3]: 0.12 µM
- IC50 [4]: > 100 µM
- Efficacy [5]: < 10%
- Efficacy [6]: < 10%

SMILES: CC(C)=CCC/C(C)=C/CNC(=O)NC1CCCCC1
- IC50 [1]: 9.9 µM
- IC50 [2]: 11.8 µM
- EC50 [7]: 4.8 µM
- EC50 [3]: 4.9 µM
- IC50 [4]: > 100 µM
- Efficacy [5]: < 10%
- Efficacy [6]: 36%

SMILES: CC(=O)OCCC(C)CCC=C(C)C (stereo not given) [CITRONELLYL ACETATE]
- IC50 [1]: > 100 µM
- IC50 [2]: > 100 µM
- EC50 [3]: 12.2 µM
- IC50 [4]: > 100 µM
- Efficacy [5]: < 10%
- Efficacy [6]: < 10%
- inhibition [8]: 70%

SMILES: CC(C)=CCC/C(C)=C\COC(=O)c1ccc(C#N)cc1
- IC50 [1]: > 100 µM
- IC50 [2]: 0.34 µM
- EC50 [3]: 0.26 µM
- IC50 [4]: > 100 µM
- Efficacy [5]: < 10%
- Efficacy [6]: < 10%

SMILES: CC(C)=CCC/C(C)=C/CO [GERANIOL]
- IC50 [1]: > 100 µM
- Efficacy [9]: 28%
- IC50 [2]: > 100 µM
- EC50 [10]: 5900 µM
- IC50 [4]: > 100 µM
- Efficacy [5]: < 10%
- Efficacy [6]: < 10%

SMILES: CC(C)=CCC/C(C)=C/CNC(=O)Cc1ccc(Cl)cc1
- IC50 [1]: 0.89 µM
- IC50 [2]: 1.4 µM
- EC50 [7]: 1.1 µM
- EC50 [3]: 1.2 µM
- IC50 [4]: 3.8 µM
- Efficacy [5]: < 10%
- Efficacy [6]: 57.5%

SMILES: CC(C)=CCC/C(C)=C\COC(=O)Cc1cccc(I)c1
- IC50 [1]: > 100 µM
- IC50 [2]: 0.94 µM
- EC50 [3]: 0.1 µM
- IC50 [4]: > 100 µM
- Efficacy [5]: < 10%
- Efficacy [6]: < 10%

SMILES: CC(C)=CCC/C(C)=C/COC(=O)Cc1ccc(C)cc1
- IC50 [1]: > 100 µM
- IC50 [4]: 5.8 µM
- Efficacy [5]: < 10%
- Efficacy [6]: < 10%

SMILES: CC(C)=CCC/C(C)=C\CNC(=O)CCc1ccccc1
- IC50 [1]: > 100 µM
- IC50 [2]: 13.9 µM
- EC50 [3]: 6.6 µM
- IC50 [4]: 2.2 µM
- Efficacy [5]: < 10%
- Efficacy [6]: < 10%

SMILES: CC(=O)OC/C=C(\C)CCC=C(C)C [GERANYL ACETATE]
- IC50 [1]: > 100 µM
- IC50 [2]: 21.2 µM
- EC50 [3]: 25.8 µM
- IC50 [4]: > 100 µM
- Efficacy [5]: < 10%
- Efficacy [6]: < 10%

SMILES: CC(C)=CCC/C(C)=C\COC(=O)c1cccc(C)c1
- IC50 [1]: > 100 µM
- IC50 [2]: 0.14 µM
- EC50 [3]: 0.14 µM
- IC50 [4]: 30.8 µM
- Efficacy [5]: < 10%
- Efficacy [6]: < 10%

SMILES: CC(C)=CCC/C(C)=C\COC(=O)Cc1ccc2ccccc2c1
- IC50 [1]: > 100 µM
- IC50 [2]: 0.18 µM
- EC50 [3]: 0.081 µM
- IC50 [4]: > 100 µM
- Efficacy [5]: < 10%
- Efficacy [6]: < 10%

SMILES: CC(C)=CCC/C(C)=C\CO [NEROL]
- IC50 [1]: > 100 µM
- IC50 [2]: > 100 µM
- EC50 [3]: 11.7 µM
- IC50 [4]: > 100 µM
- Efficacy [5]: < 10%
- Efficacy [6]: < 10%
